Data from publication PMC9670593 (Journal of Molecular Liquids, 2022).
Converted amounts (≈) assume the structure as drawn. “And” between values parts separate entries of the source, which are not always exact repeats. Equal values may be shown once. Read-outs that look alike come from different tables or passages of the source.

How the values were obtained:
Escherichia coli = conditions: cited from earlier work
[1] = tested on: Escherichia coli (ATCC: 25922); assay: Antibacterial agar disc diffusion; type: cell-based; conditions: for zone of inhibition at 100 µg/mL: Escherichia coli, read-out: Inhibition zones (mm); for Activity index (%): relative to ampicillin; for Inhibition zones (mm): 5-mm discs, 100 μg/mL
How it was run: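 E. coli ATCC 25922 grown on Mueller–Hinton agar, 18–24 h at 35 °C. Inoculum adjusted to McFarland 0.5 (1.5x 10^8 CFU/mL) and swabbed as a lawn on Mueller–Hinton plates. Test compounds were stocked at 20 mg in 1 mL DMSO, and 5-mm paper discs were loaded with 100 μg/mL. Inhibition zone diameter was measured against ampicillin as standard, with DMSO as negative control. Assayed twice.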

[2] = tested on: Escherichia coli (ATCC: 25922); assay: Antibacterial minimal inhibitory concentration; type: cell-based; conditions: 24 h; for Minimum Inhibition concentration (MIC): E. coli
How it was run: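 Test compounds were stocked at 20 mg/mL in DMSO. Ampicillin was run as standard drug and DMSO as negative control. MIC reported in μM.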

[3] = tested on: MCF-7: a human breast cancer cell line; assay: Cytotoxicity MTT assay, MCF-7; type: cell-based; conditions: for IC50: read-out: IC50 MCF-7; for IC50 MCF-7: means ± SD, n = 3
How it was run: (§1)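 Cells were kept in DMEM with 0.2 % sodium bicarbonate and 10 % FBS at 37 °C, 5 % CO2, humidified. Only batches above 98 % trypan-blue viability were used. 10,000 cells/well adhered 24 h before treatment. MTT (5 mg/ml PBS stock, 10 μl per 100 μl) was added for 4 h, formazan dissolved in DMSO and read at 550 nm. Background-corrected survival = ODt/ODc ×100 versus untreated controls; IC50 taken from dose–response curves; cisplatin reference.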

[4] = tested on: HELA: cancerous cervical tumor cells; assay: Cytotoxicity MTT assay, HELA; type: cell-based, human; conditions: for IC50: read-out: IC50 HELA; for IC50 HELA: means ± SD, n = 3; for cytotoxic activity class, HELA: class by IC50 (µg/mL)
How it was run: as §1

[5] = tested on: HEK293: human embryonic kidney cells; assay: Cytotoxicity MTT assay, HEK293 normal cells; type: cell-based; conditions: for IC50 HEK293: MTT, normal cell line, means ± SD, n = 3
How it was run: as §1

[6] = Formation stability constant of the complexes; type: physicochemical; conditions: metal:ligand 1:2
[7] = target: Human serum albumin (HSA) (Homo sapiens, UniProt P02768); assay: HSA binding, fluorescence quenching titration; conditions: slope of Fo/F vs [metal complex]
How it was run: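 HSA concentration fixed spectrophotometrically at 278 nm using ε 35,219 M−1cm−1 (1 cm quartz). Increasing amounts of metal complex were titrated into constant HSA. Tryptophan fluorescence was excited at 280 nm and emission recorded over 300–400 nm. KSV was taken as the slope of the Stern–Volmer plot Fo/F versus [complex].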

Human serum albumin (HSA), sequence (P02768 25-609): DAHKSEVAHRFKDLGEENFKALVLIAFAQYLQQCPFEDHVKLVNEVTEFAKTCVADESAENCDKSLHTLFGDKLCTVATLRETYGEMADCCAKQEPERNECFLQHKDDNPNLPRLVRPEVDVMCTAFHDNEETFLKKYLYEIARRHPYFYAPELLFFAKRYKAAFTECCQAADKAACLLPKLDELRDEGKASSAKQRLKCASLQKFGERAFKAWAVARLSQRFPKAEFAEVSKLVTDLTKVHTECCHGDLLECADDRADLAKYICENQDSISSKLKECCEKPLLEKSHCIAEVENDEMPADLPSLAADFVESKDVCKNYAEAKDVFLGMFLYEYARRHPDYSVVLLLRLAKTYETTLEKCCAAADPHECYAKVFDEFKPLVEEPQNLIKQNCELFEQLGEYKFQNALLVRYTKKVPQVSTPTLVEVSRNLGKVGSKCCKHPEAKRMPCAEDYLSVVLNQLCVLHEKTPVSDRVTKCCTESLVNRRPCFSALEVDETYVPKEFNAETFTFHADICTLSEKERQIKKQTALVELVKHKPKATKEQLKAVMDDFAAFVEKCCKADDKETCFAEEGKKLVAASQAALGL

| Molecule | concentration showing complete inhibition of Escherichia coli (Escherichia coli) | reported growth-inhibiting concentration toward Escherichia coli (Escherichia coli; practical value for more than 24 h) | zone of inhibition at 100 µg/mL [1] | Activity index (%) [1] | MIC ([2]; Escherichia coli, read-out: Minimum Inhibition concentration (MIC)) | IC50 ([3]; Homo sapiens, MCF7a) | IC50 ([4]; Homo sapiens, HeLa) | IC50 ([5]; Homo sapiens, HEK293, read-out: IC50 HEK293) | formation stability constant for the complexes [6] | fluorescence constant (Kvs; Stern-Volmer quenching constant KSV) with HSA [7] | Inhibition zones (mm) [1] | Minimum Inhibition concentration (MIC) [2] | IC50 MCF-7 ([3]; MTT) | IC50 ([3]; MTT) | IC50 HELA ([4]; MTT) | IC50 ([4]; MTT) | IC50 HEK293 [5] | cytotoxic activity class, MCF-7 ([3]; class by IC50 (µg/mL)) | cytotoxic activity class, HELA [4] |
| --- | --- | --- | --- | --- | --- | --- | --- | --- | --- | --- | --- | --- | --- | --- | --- | --- | --- | --- | --- |
| O=[N+]([O-])[O-].[Ag+] [AgNO3] | > 8.5 µM | 6.5 µM |  |  |  |  |  |  |  |  |  |  |  |  |  |  |  |  |  |
| CC1(C)S[C@@H]2[C@H](NC(=O)[C@H](N)c3ccccc3)C(=O)N2[C@H]1C(=O)O [Ampicillin, reference compound] |  |  | 33 mm | 100% |  |  |  |  |  |  |  |  |  |  |  |  |  |  |  |
| CC(=O)Oc1ccccc1C(=O)Nc1ncc([N+](=O)[O-])s1 [Free NTZ, 2-(acetyloxy)-N-(5-nitro-2-thiazolyl) benzamide, reference compound] |  |  | 8 mm | 24% | 105 µM (≈ 32.3 µg/mL) | 62 µg/mL and 202 µM | 78 µg/mL and 254 µM | 1050 ± 10 µg/mL (≈ 3.42 mM) |  |  |  |  |  |  |  |  |  |  |  |
| [Ag(NTZ)2]NO3 [NTZ-Ag(I)] |  |  |  | 85% |  |  |  |  | 4.22 × 10^5 | 3e+06 M⁻¹ | 28 mm | 5.5 µM | 39 ± 4 µg/mL | 50.8 µM | 45 ± 2 µg/mL | 58.7 µM | 660 ± 3 µg/mL |  |  |
| [Au(NTZ)2]Cl3 [NTZ-Au(III)] |  |  |  | 37% |  |  |  |  | 17.92 × 10^5 | 7e+06 M⁻¹ | 12 mm | 27.5 µM | 25 ± 5 µg/mL | 27.3 µM | 8.9 ± 4 µg/mL | 9.7 µM | 675 ± 5 µg/mL | Moderate | very strong (1–10 (very strong)) |
| [Ru(NTZ)2Cl2]Cl [NTZ-Ru(III)] |  |  |  | 61% |  |  |  |  | 34.37 × 10^5 | 4e+06 M⁻¹ | 20 mm | 7.5 µM | 10.5 ± 2 µg/mL | 12.8 µM | 6.5 ± 3 µg/mL | 7.9 µM | 265 ± 5 µg/mL |  | very strong (1–10 (very strong)) |
